# Measured values taken from paper PMC3090455 (Analytical biochemistry, 2011).
# What was measured:
# Background = format: physicochemical
# Procedure, shortened: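 Enzyme-free control wells held Tris/HCl (100 mM, pH 9.0, 0.1 mg/mL BSA), preincubated 5 min at 37°C. Substrate was added from a 5 mM DMSO stock working solution to 50 μM final, and product was read kinetically for 5 min. Read-out was 4-nitrophenol absorbance at […] fluorescence (ex 355/em 450 or ex 330/em 465 nm). Signals were converted to molar amounts via 0.005–0.5 μM standard curves; 8 replicates.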
# rat mEH [1] = target: T1, rat mEH (Rattus norvegicus, UniProt P07687); assay: Specific activity of rat mEH for absorbent/fluorescent substrates; format: biochemical; settings: [S] 50 μM, pH 9.0, 37°C, fluorescent substrates
# T1 sequence (P07687 1-455): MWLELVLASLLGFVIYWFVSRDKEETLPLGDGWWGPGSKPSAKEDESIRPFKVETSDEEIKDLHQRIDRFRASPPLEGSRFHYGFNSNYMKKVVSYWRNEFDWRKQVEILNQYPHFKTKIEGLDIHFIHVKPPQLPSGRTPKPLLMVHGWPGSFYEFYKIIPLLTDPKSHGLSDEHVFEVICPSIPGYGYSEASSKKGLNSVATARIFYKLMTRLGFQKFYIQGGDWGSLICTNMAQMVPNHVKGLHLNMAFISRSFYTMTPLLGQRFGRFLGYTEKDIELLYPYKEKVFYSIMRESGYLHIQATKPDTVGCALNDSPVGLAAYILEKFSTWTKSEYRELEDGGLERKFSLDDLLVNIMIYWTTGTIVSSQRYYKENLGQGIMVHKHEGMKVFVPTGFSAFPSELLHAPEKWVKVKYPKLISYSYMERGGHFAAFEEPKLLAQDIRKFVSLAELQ
# Procedure, shortened: (§1)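 Partially purified recombinant enzyme (0.5–80 μg/mL final) in 100 mM Tris/HCl pH 9.0 with 0.1 mg/mL BSA, preincubated 5 min at 37°C. Substrate added at 50 μM final from 5 mM DMSO stock; buffer-only wells gave background. Read kinetically for 5 min: 4-nitrophenol at 450 nm, or fluorescence (coumarin ex 355/em 450; naphthaldehyde ex 330/em 465). Signals converted via standard curves (0.005–0.5 μM); 8 replicates.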
# human mEH [2] = target: T2, human mEH (Homo sapiens, UniProt P07099); assay: Specific activity of human mEH for absorbent/fluorescent substrates; format: biochemical; settings: [S] 50 μM, pH 9.0, 37°C, fluorescent substrates
# T2 sequence (P07099 1-455): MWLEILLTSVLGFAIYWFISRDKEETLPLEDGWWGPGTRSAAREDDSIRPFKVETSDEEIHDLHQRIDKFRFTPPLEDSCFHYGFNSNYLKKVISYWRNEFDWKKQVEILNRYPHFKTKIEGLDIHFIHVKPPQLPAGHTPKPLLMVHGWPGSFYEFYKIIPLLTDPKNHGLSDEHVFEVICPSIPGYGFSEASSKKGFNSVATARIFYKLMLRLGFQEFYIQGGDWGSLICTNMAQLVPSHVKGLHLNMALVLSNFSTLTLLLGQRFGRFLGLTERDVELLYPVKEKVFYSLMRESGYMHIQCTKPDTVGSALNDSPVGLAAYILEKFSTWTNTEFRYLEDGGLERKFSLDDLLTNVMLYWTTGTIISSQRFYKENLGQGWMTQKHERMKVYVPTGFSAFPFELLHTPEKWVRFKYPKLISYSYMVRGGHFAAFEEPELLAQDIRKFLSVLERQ
# Procedure, shortened: as §1
# rat mEH [3] = target: T1, rat mEH; assay: Kinetic constants determination, rat mEH; format: biochemical; settings: greater
# human mEH [4] = target: T2, human mEH; assay: Kinetic constants determination, human mEH; format: biochemical; settings: lower than for cSO
# rat mEH [5] = target: T1, rat mEH; assay: High throughput screening end-point assay with 11, rat mEH; format: biochemical; settings: average, n = 4 for each enzyme, 30 min end-point
# Procedure, shortened: (§2)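 End-point screen of a pesticide library at 10 μM final. Recombinant partially purified enzyme (human 1.6, rat 0.5 μg/mL final) in 100 mM Tris/HCl pH 8.5 with 0.1 mg/mL BSA, preincubated with compounds 5 min at 30°C. Substrate added to 25 μM, then 30 min at room temperature in the dark before fluorescence reading (ex 330/em 465 nm). Buffer-only background and full-activity control wells; duplicate averages.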
# human mEH [6] = target: T2, human mEH; assay: High throughput screening end-point assay with 11, human mEH; format: biochemical; settings: average, n = 4 for each enzyme, 30 min end-point
# Procedure, shortened: as §2
# Substrate solubility = format: physicochemical; settings: assay buffer, pH 9
# human mEH [7] = target: T2, human mEH; assay: Assay conditions optimization with substrate 11, human mEH; format: biochemical
# Procedure, shortened: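 Recombinant human mEH from baculovirus, partially purified. Enzyme titrated at 0–10 μg/mL final against 25 μM fluorogenic glycidyl carbonate substrate, in 0.1 M Tris/HCl pH 9.0 with 0.1 mg/mL BSA at 37°C, followed over 30 min. Then 1.6 μg/mL enzyme with substrate compared across six buffers (three pH values) at 30 and 37°C over 10 min, against enzyme-free background. 6-Methoxy-2-naphthaldehyde read at ex 330/em 465 nm.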
# [8] = HmEH 1.6 μg/mL, 25 μM 11, Tris/HCl pH 9.0, 37°C
compound,measurement,setting,value
"COc1ccc2cc(C(C#N)OC(=O)OCC3CO3)ccc2c1 (centres unmarked) [compound 11, Cyano(6-methoxynaphthalen-2-yl)methyl (oxiran-2-ylmethyl) Carbonate]",reduction of background hydrolysis on reducing pH,"Background; Tris/HCl, pH reduced from 9.0 to 8.5, 25 μM 11",≈ 30%
same,background hydrolysis,"Background; [S] 50 μM, Tris/HCl 100 mM pH 9.0, 0.1 mg/mL BSA, 37°C, fluorescent substrates",0.018 ± 0.003 nmol/min
same,reduction of background hydrolysis on reducing temperature,"Background; incubation temperature from 37 to 30 °C, 25 μM 11",at least 50%
same,Rat mEH S/B,rat mEH [1],5
same,Rat mEH S/N,rat mEH [1],48
same,Rat mEH Spec. act.,rat mEH [1],68 ± 4 nmol/min/mg
same,Rat mEH Z',rat mEH [1],0.73
same,Human mEH S/B,human mEH [2],4
same,Human mEH Spec. act.,human mEH [2],25 ± 2 nmol/min/mg
same,Human mEH Z',human mEH [2],0.66
same,"VM/KM relative to cSO and 9, rat mEH",rat mEH [3],10 fold
same,"KM relative to cSO, human mEH",human mEH [4],~40 fold
same,S/N of HTS assay,rat mEH [5],> 30
same,Z' of HTS assay,rat mEH [5],0.69 ± 0.03
same,S/N of HTS assay,human mEH [6],> 30
same,Z' of HTS assay,human mEH [6],0.69 ± 0.03
same,solubility,Substrate solubility,~50 µM
same,signal to background ratio (S/B),human mEH [7]; [8],≈ 3
same,signal to noise ratio (S/N),human mEH [7]; [8],≈ 40
same,decrease of catalytic activity of human mEH on reducing temperature,"human mEH [7]; incubation temperature from 37 to 30 °C, all buffers tested, 25 μM 11",≈ 30%
